# Source: PubChem BioAssay (several laboratories)
# Compounds with a hit are over-represented: about 2.2% of the library has one in this group of screens.
# miR-122 sensor – inhibitors of miR-122 in Huh7 cells; AID 602342; activation (reporter increase), % at 12.5 µM; hit rate 0.3% among 340,000; Huh7 miR-122 Renilla luciferase sensor, 48 h; neutral wells = 0, positive control = 100;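 active means mean replicate activation score at least 90 and every replicate individually at or above 90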;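 further: higher luciferase means less miR-122 activity so hits act as miR-122 inhibitors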
# 697 NFkB inh – inhibitors of the PMA/ionomycin-induced NF-kB reporter in 697 B cells. 697 B-cell NF-kB luciferase reporter, 16 h. inhibition, % at 4 µM. hit rate 0.33% among 330,000; in the data active means inhibition above about 35%
# FGF22 binding – binders of recombinant human FGF22 by thermal shift | Q9HCT0 | SYPRO orange fluorescence; percent of sucrose octasulfate shift, DMSO zero | activity (Tm shift, normalised), % at 9.99 µM | hit rate 1.5% among 340,000 | AID 651658;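 active means mean Tm shift, scaled 0 neutral to 100 positive control, at about 1.3% or above, every replicate too, limit read from the data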
# NR2E3 ag-1 – agonists of human nuclear receptor NR2E3 | GST-NR2E3/biotin-RetCOR TR-FRET, 1536-well | AID 2300 | inhibition of corepressor binding, % at 4.78 µM | Q9Y5X4 | hit rate 0.12% among 320,000;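 active means percent inhibition above the cutoff of mean plus 3 SD of all tested compounds, set per screening campaign, cut at about 20% in these data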;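 further: 0% = DMSO wells and 100% = biotin wells as full block of FRET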
#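 System: GST-tagged NR2E3 plus biotinylated RetCOR corepressor; Amount: 1.35 nM GST-tagged NR2E3 final; Dosing: single nominal compound dose of 4.8 µM; Schedule: 5 h incubation at 4 °C; Technique: TR-FRET with europium anti-GST and streptavidin-D2, 340 nm excitation; Controls: biotin wells as high control, 0.6% DMSO wells as low control.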
# NR2E3 ag-2 – human photoreceptor-specific nuclear receptor agonism | Q9Y5X4 | CHO-S Gal4-NCOR/VP16-NR2E3 two-hybrid, luciferase | inhibition of corepressor binding, % at 3.98 µM | hit rate 0.35% among 360,000 | AID 602229;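 active means inhibition above the mean of all tested compounds plus 3 SD, cut at about 70% in these data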;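 further: 0% = DMSO with NR2E3 transfected cells and 100% = cells lacking NR2E3 construct; higher means lower luciferase signal from less NR2E3 corepressor binding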
# Jurkat NFkB inh – lowers PMA/ionomycin-induced NF-kB signal in Jurkat cells; AID 435003; PMA/ionomycin-induced NF-kB luciferase reporter, luminescence; inhibition, % at 4 µM; hit rate 0.53% among 330,000; in the data active means inhibition above about 50%
# NR2E3 ag confirm – confirmation of human NR2E3 nuclear receptor agonists. AID 2379. shares compounds with NR2E3 ag-1. cell-free NR2E3 corepressor release, TR-FRET, 5 h. hit rate 39% among 360. activation (reported as inhibition), % at 3.98 µM; in the data active means activation above about 20%
# PPARg-NCOR2 ag – releases PPARgamma from NCOR2 in NR2E3 counter-screen; shares compounds with NR2E3 ag-1; TR-FRET PPARg-NCOR2 coregulator interaction, biochemical; inhibition, % at 3.98 µM; hit rate 45% among 360; AID 504787; in the data active means inhibition above about 20%;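 further: 0% = DMSO vehicle and 100% = wells without protein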
# Target sequence (P37231 whole entry, looked up): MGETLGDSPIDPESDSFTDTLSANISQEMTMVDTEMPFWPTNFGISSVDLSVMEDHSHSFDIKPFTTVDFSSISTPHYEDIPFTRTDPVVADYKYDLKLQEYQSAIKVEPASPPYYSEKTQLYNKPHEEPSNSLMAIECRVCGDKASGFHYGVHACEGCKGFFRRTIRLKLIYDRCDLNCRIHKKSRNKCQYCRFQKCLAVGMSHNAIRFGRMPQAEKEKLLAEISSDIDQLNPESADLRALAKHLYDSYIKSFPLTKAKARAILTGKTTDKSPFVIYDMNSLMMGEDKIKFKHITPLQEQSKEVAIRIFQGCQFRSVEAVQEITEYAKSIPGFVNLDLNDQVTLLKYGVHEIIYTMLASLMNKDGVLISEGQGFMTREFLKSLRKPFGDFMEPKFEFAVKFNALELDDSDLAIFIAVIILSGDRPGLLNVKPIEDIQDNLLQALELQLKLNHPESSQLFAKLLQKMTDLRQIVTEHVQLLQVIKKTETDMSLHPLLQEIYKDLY
# Target sequence (Q9Y618 whole entry, looked up): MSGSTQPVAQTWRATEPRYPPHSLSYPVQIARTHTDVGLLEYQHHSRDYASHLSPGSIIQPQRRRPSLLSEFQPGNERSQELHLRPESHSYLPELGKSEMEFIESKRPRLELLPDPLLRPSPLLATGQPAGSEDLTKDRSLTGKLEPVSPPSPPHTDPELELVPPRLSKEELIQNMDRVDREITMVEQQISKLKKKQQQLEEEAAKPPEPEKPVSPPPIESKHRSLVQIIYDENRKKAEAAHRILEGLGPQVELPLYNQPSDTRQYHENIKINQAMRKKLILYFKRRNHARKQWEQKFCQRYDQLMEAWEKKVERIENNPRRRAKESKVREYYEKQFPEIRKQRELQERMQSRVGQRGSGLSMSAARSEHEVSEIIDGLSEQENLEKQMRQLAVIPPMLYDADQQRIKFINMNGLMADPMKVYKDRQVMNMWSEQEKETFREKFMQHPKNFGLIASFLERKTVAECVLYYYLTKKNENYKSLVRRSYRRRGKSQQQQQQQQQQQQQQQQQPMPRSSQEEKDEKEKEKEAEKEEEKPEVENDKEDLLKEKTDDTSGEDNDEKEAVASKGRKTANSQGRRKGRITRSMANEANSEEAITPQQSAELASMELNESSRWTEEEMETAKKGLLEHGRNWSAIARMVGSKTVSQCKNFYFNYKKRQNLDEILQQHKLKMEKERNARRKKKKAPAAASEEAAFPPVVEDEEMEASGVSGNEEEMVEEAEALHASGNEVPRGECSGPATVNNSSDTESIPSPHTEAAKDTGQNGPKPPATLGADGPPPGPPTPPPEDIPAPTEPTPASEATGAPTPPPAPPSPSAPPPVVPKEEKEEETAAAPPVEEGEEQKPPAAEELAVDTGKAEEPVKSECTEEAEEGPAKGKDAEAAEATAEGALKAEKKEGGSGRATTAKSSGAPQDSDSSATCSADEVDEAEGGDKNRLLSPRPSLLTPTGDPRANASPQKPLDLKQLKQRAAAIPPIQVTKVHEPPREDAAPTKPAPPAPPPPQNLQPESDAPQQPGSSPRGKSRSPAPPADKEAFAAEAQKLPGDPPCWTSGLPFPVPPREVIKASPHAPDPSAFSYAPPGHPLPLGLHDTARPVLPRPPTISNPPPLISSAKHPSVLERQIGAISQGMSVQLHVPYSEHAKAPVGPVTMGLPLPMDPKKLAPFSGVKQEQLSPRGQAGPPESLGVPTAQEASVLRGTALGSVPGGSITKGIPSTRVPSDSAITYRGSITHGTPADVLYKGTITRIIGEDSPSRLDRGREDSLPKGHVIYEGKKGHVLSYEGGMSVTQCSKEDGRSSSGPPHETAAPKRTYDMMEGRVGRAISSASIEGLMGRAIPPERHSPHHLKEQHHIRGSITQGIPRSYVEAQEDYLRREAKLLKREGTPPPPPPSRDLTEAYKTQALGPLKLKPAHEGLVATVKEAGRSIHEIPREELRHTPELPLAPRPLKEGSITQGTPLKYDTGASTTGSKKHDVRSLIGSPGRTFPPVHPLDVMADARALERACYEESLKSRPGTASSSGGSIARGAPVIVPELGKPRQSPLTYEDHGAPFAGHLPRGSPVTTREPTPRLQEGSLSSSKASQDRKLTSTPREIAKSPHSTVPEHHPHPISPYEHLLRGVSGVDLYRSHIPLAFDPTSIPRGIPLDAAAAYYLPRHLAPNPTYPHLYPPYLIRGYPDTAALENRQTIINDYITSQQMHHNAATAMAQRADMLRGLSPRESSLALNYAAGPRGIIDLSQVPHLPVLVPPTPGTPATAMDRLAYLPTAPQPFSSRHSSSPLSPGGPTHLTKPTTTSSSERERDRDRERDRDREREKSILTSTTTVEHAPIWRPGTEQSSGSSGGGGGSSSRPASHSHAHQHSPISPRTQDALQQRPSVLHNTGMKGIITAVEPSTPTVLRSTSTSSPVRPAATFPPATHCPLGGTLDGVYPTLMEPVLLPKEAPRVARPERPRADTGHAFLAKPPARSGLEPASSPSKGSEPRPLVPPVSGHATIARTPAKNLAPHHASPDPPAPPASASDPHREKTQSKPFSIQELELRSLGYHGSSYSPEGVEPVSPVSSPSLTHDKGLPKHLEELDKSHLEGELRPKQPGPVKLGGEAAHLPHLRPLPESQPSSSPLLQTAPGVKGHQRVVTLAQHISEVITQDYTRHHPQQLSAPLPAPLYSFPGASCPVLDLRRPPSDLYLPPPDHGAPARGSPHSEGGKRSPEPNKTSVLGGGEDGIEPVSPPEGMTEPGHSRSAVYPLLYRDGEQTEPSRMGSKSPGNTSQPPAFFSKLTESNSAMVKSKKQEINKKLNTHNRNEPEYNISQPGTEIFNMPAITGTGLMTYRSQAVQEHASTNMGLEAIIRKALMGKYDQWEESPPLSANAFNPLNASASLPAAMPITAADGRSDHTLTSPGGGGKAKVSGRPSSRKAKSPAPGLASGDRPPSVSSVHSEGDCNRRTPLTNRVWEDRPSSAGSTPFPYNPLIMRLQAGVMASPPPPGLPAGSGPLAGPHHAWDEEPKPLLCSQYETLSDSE
# The depositor's hits bear a star; . = no result shown; [ ] = remark or other dose.
SMILES,miR-122 sensor,697 NFkB inh,FGF22 binding,NR2E3 ag-1,NR2E3 ag-2,Jurkat NFkB inh,NR2E3 ag confirm,PPARg-NCOR2 ag
CCCCC1=CC2=C(c3ccco3)C(=O)C(C)(OC(=O)c3ccc(OC)cc3)C(=O)C2=CN1C1CCCC1 (stereo not given),.,-14.3,.,46.5*,.,8.7,7.5,12.8
CC1=C(C(N)=O)C(c2cccs2)NC(=S)N1 (stereo not given),0.5,3.2,42.4,0.6,-61.6,-1.7,.,.
CO[C@@H]1CN(C)C(=O)c2cc(NS(C)(=O)=O)ccc2OC[C@H](C)N(C(=O)NC(C)C)C[C@@H]1C,-18.4[16.7 µM],.,.,.,.,.,.,.
COc1ccccc1C(=O)NNC(=O)c1cccc(F)c1,0.0,-76.4,.,-0.5,-112.1,-56.2,.,.
O=C(Nc1nc(-c2cccs2)c(C(=O)C(F)(F)F)s1)c1ccco1,.,-15.9,.,30.0*,-6.5,10.0,34.4*,32.1*
CCOC(=O)CSc1nc2ccc(NC(C)=O)cc2s1,-2.7,14.4,.,3.0,-11.1,-3.0,.,.
Cc1nc(-c2ccc(Br)cc2)ccc1C(=O)O,.,5.1,.,24.7*,-6.5,8.0,19.4,17.5
CCc1c(C(=O)O)[nH]c2ccc(Br)cc12,-2.8,25.7,.,43.5*,-1.7,12.0,40.7*,30.2*
CC(=O)n1cc([C@H]2C=C(C(=O)N3CCCCCCC3)O[C@@H](OCc3ccc(CO)cc3)C2)c2ccccc21,.,.,-0.4,.,.,.,.,.
C[C@@H]1CN([C@H](C)CO)S(=O)(=O)c2ccc(C#CC3(O)CCCC3)cc2O[C@@H]1CN(C)C(=O)c1ccccc1,1.1[16.7 µM],.,-0.1,.,.,.,.,.
Cc1ccc(C(=O)c2cc3c(cc2N)OCCO3)cc1,0.4,16.7,-0.5,0.6,-19.5,17.3,.,.
O=C(C1=C(O)C(=O)N(CC2CCCO2)C1c1ccc(Cl)cc1Cl)c1ccco1 (stereo not given),5.6,5.0,-0.5,29.6*,-15.3,-1.6,24.0*,25.2*
Cc1c(N2C(=O)c3ccc4c5c(ccc(c35)C2=O)CC4)c(=O)n(-c2ccccc2)n1C,-10.1,24.9,.,20.6*,-7.5,-3.4,25.6*,13.8
COc1ccc(C(CNC(=O)COc2cccc(C(F)(F)F)c2)N2CCCC2)cc1 (stereo not given),10.0,0.7,-0.2,31.6*,5.0,-0.5,-0.4,-6.2
Cc1cc(Br)c2nc3c(c(C(=O)O)c2c1)CCCCC3,.,.,.,48.0*,18.8,.,60.1*,60.5*
COc1ccc(NC(=O)N(C)C[C@H]2Oc3c(NS(=O)(=O)c4c(C)noc4C)cccc3C(=O)N([C@@H](C)CO)C[C@H]2C)cc1,0.5[16.7 µM],.,-0.3,.,.,.,.,.
O=C(C1=C(O)C(=O)N(CCN2CCOCC2)C1c1cccc(F)c1)c1cc2ccccc2o1 (stereo not given),-0.2,-18.0,-0.1,33.0*,-12.8,-1.4,19.8*,24.9*
CCc1cccc(NC(=O)CCCCCC2NC(=O)NC2C)c1 (stereo not given),.,6.7,-0.1,86.0*,-7.1,7.1,90.3*,91.7*
CC(=O)c1sccc1NC(=O)c1ccccc1C(=O)O,-2.4,9.9,0.0,34.1*,-30.3,-2.6,23.0*,18.1
Cc1ccc(C2C(C(=O)c3cc4ccccc4o3)=C(O)C(=O)N2CCN2CCOCC2)cc1 (stereo not given),3.4,10.5,0.2,19.9*,-3.6,-1.4,25.2*,24.8*
Cc1ccc(S(=O)(=O)Nc2nc3ccccc3nc2NCc2ccco2)cc1,0.1,-137.7,.,5.7,-73.5,-64.6,.,.
CC1NC(=O)NC1CCCCCC(=O)Nc1ccc(F)c(Cl)c1 (stereo not given),.,-1.2,0.2,90.0*,-4.4,9.2,88.2*,91.0*
Cc1cc(C)c(Cn2c(=O)n(CCCC(=O)NCc3ccco3)c(=O)c3sccc32)c(C)c1,-3.7,-31.8,.,26.9*,7.8,-7.9,3.6,-4.6
COCCn1c(N)c(C(=O)NCC2CCCO2)c2nc3ccccc3nc21 (stereo not given),-2.4,-2.5,.,35.6*,-6.7,-3.8,-2.6,6.4
COc1ccc(S(=O)(=O)N(C)C[C@@H]2OCCCC[C@H](C)Oc3ccc(NC(=O)c4ccccc4)cc3C(=O)N([C@H](C)CO)C[C@@H]2C)cc1,-2.0[16.7 µM],.,0.9,.,.,.,.,.
SMILES,miR-122 sensor,697 NFkB inh,FGF22 binding,NR2E3 ag-1,NR2E3 ag-2,Jurkat NFkB inh,NR2E3 ag confirm,PPARg-NCOR2 ag
COc1ccc(NC(=O)Nc2ccc3c(c2)C(=O)N([C@@H](C)CO)C[C@@H](C)[C@H](CN(C)C(=O)Nc2ccc(C(F)(F)F)cc2)OCCCC[C@@H](C)O3)cc1,-2.0[16.7 µM],.,1.2*,.,.,.,.,.
Cc1ccc(-c2csc3ncnc(Oc4cccc5ccc(C)nc45)c23)cc1,.,3.7,43.9*,-0.4,8.1,14.6,.,.
O=S(=O)(Nc1cc2nc3ccccc3nc2n1Cc1ccccc1)c1ccc(Cl)cc1,.,.,0.2,32.8*,-30.6,.,5.0,0.9
O=C(C1=C(O)C(=O)N(CCN2CCOCC2)C1c1cccnc1)c1cc2ccccc2o1 (stereo not given),0.7,24.8,.,32.4*,-2.2,6.6,4.7,3.6
O=C(Cc1ccccc1)N[C@H]1C=C[C@@H](CC(=O)N2CCOCC2)O[C@H]1CO,.,.,-0.5,.,.,.,.,.
Cc1c(C(=O)C(=O)NCCC2=CCCCC2)c2ccccc2n1C,.,-3.7,0.3,-3.0,13.1,2.7,.,.
COc1ccc(-n2c(=S)[nH]c3c(oc4ccccc43)c2=O)cc1,-3.1,-15.4,.,52.9*,-34.8,-27.8,38.7*,37.6*
CC(C)(C)OC(=O)N1CCc2onc(-c3ccc(Cl)cc3)c2C1=O,1.2,.,0.1,.,-17.6,.,.,.
COc1ccc(O)c(/C=N/NC(=S)NCCc2ccccc2)c1,-7.2,0.4,-0.3,4.0,35.3,-7.2,.,.
Nc1nc(N)nc(-c2cc([N+](=O)[O-])ccc2O)n1,-0.4,-64.1,0.2,-0.5,33.4,9.1,.,.
C[C@@H]1CN([C@@H](C)CO)C(=O)Cc2cc(NC(=O)Nc3ccccc3)ccc2O[C@@H]1CN(C)C(=O)Nc1ccccc1,-7.6[16.7 µM],.,0.8,.,.,.,.,.
CC(=O)NC(CSc1cc(C)nc2ccc(Br)cc12)C(=O)O (stereo not given),0.6,22.4,0.6,25.0*,-21.9,5.0,11.0,67.0*
O=C(C[C@@H]1CC[C@@H]2[C@H](COC[C@H](O)CN2S(=O)(=O)c2ccc(Cl)cc2)O1)NCC1CCCCC1,-1.9[16.7 µM],.,-0.2,.,.,.,.,.
C[C@@H]1CN([C@@H](C)CO)C(=O)c2cc(NC(=O)CCC(F)(F)F)ccc2O[C@@H](C)CCCCO[C@@H]1CN(C)C(=O)Cc1ccccc1,4.1[16.7 µM],.,0.0,.,.,.,.,.
O=C(Nc1ccncc1)c1cc(-c2ccccc2)nc2ccccc12,1.4,.,-0.2,.,3.5,.,.,.
COc1ccc(S(=O)(=O)Nc2ccc3c(c2)C(=O)N([C@@H](C)CO)C[C@@H](C)[C@H](CN(C)S(C)(=O)=O)OCCCC[C@@H](C)O3)cc1,8.4[16.7 µM],.,-0.5,.,.,.,.,.
CC(Sc1cnc2ccccc2n1)C(=O)O (stereo not given),-5.3,-6.5,.,29.9*,-4.7,5.8,6.1,8.9
